Where two headings read alike, the source gives them in different places. Where a SMILES comes first, the peptide text is derived from it. [ ]: non-standard residue; d: D form. The star is where a group is joined. Sta = CC(C)C[C@H](N)[C@@H](O)CC(=O)O; Isovaleryl = CC(C)CC(=O)*; CH2Cl = ClC*
What was measured:
[1] = system: HLA-I presentation of M. tuberculosis epitopes by H37Rv-eGFP-infected DCs; test: cells; assay type: cell-based, human; conditions: for inhibition at 10 µg/mL: Homo sapiens, T-cell
[2] = molecular target: T1, TAP (Homo sapiens, UniProt Q03518+Q03519); test: ICP47-mediated TAP inhibition, intracellular IFN-γ staining of T cell clones; assay type: cell-based; conditions: adenovirus-ICP47-transduced DCs pulsed with 0.25–1 μg/ml cognate peptides
T1 sequence (Q03518 1-748): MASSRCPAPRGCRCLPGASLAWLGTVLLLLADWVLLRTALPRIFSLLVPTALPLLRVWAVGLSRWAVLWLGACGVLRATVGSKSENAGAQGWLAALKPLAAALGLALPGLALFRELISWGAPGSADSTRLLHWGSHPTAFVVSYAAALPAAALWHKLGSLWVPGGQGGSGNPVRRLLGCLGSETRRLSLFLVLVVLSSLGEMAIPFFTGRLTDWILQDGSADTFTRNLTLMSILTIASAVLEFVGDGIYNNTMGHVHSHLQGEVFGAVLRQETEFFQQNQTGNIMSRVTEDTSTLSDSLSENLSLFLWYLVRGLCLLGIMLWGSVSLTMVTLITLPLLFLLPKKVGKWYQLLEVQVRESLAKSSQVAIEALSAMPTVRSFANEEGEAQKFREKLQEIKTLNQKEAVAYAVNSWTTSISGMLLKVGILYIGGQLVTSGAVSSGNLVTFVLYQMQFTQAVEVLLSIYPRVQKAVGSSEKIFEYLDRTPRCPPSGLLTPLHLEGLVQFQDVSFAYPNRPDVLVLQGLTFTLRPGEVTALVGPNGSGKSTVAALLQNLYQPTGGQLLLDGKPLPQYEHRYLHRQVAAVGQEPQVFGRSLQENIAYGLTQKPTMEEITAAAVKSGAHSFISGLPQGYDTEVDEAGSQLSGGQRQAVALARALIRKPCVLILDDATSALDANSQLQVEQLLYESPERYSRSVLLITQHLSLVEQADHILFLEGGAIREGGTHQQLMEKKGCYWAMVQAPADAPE
T1 sequence (Q03519 1-686): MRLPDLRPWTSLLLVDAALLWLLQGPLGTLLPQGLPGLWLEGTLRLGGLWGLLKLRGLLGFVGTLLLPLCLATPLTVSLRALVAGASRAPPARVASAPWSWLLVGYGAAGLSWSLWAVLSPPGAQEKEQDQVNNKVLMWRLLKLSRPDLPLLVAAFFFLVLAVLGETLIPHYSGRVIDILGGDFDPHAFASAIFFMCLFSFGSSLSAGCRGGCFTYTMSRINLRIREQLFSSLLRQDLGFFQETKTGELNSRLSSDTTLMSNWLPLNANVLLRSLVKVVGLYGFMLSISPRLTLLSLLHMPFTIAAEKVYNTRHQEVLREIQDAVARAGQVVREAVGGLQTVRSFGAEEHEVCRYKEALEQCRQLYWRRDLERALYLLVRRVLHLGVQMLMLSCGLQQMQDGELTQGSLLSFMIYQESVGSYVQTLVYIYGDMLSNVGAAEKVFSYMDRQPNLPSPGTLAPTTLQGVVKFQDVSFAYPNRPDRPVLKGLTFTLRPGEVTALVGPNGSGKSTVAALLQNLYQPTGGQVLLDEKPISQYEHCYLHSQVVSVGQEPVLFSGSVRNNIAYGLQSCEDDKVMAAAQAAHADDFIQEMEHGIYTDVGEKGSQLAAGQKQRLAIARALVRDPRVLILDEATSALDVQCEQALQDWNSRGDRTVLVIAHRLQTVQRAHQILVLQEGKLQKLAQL

[3] = system: DCs; test: Toxicity of inhibitor to DCs; assay type: cell-based; conditions: human DCs
In short: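 Human DCs were derived from leukapheresis PBMCs. Adherent PBMCs were cultured 5 d with GM-CSF (10 ng/ml) and IL-4 (10 ng/ml) in RPMI 1640 with 10% pooled human serum, 4 mM L-glutamine and gentamicin (50 μg/ml).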

[4] = molecular target: Purified 20S immunoproteasomes (Homo sapiens, UniProt P28062+P28065+P40306); test: In vitro proteasome digestion of CFP10_2–21; assay type: biochemical; conditions: epoxomicin 1 μM, 20 h, 37°C
[5] = system: CD8^+ T cells present in PBMCs; conditions: PBMCs of the donor from whom the clone was derived; cited from earlier work
[6] = […], AAF-CMK at highest possible nontoxic dose, data not shown
[7] = cycloheximide 10 μg/ml, […], Fig. 5

Molecule: CC(=O)N[C@@H](CC(C)C)C(=O)N[C@@H](CC(C)C)C(=O)N[C@H](C=O)CCCNC(=N)N [leupeptin]
- Effect on presentation of the EsxJ24–34 or CFP10_75–83 epitope [1, 6]: did not block

Molecule: ICP47: HSV-1–encoded protein, prevents peptide binding to cytosolic face of TAP; expressed from an adenovirus vector
- Effect on presentation of cognate peptide to CD8+ T cell clones [2]: no effect

Molecule: C[C@H](N)C(=O)N[C@@H](C)C(=O)N[C@@H](Cc1ccccc1)C(=O)CCl [AAF-CMK] (H-Ala-Ala-Phe-CH2Cl)
- Effect on presentation of the EsxJ24–34 or CFP10_75–83 epitope [1, 6]: no effect

Molecule: CC(C)CC(=O)N[C@H](C(=O)N[C@H](C(=O)N[C@@H](CC(C)C)[C@@H](O)CC(=O)N[C@@H](C)C(=O)N[C@@H](CC(C)C)[C@@H](O)CC(=O)O)C(C)C)C(C)C [pepstatin A] (Isovaleryl-VV[Sta]A[Sta]-OH)
- Effect on presentation of the EsxJ24–34 or CFP10_75–83 epitope [1, 6]: did not block

Molecule: CC[C@H](C)[C@H](NC(=O)[C@H]([C@@H](C)CC)N(C)C(C)=O)C(=O)N[C@H](C(=O)N[C@@H](CC(C)C)C(=O)[C@@]1(C)CO1)[C@@H](C)O [Epoxomicin, epoxomicin]
- Effect on presentation of CFP10_2–9 and Ag85B144–153 epitopes ([1]; epoxomicin 1–10 μM, […], Fig. 2): ablated
- Highest dose that was nontoxic to DCs [3]: 10 µM
- Effect on amount of CFP10_2–11 generated from CFP10_2–21 by proteasomes ([4]; IFN-γ ELISPOT and LC-MS): drastically reduced
- Effect on generation of CFP10_2–12 from CFP10_2–21 by proteasomes ([4]; detectible by T cell assay but not LC-MS): enhanced the generation

Molecule: EMKTDAATL [CFP10_3–11]
- Ex Vivo Frequency of CD8+ T cells present in PBMCs specific for the indicated epitope [5]: 1/646

Molecule: AEMKTDAA [CFP10_2–9]
- Ex Vivo Frequency of CD8+ T cells present in PBMCs specific for the indicated epitope [5]: 1/102

Molecule: CCN(CC)CCCC(C)Nc1ccnc2cc(Cl)ccc12 (stereo not shown) [chloroquine]
- Effect on presentation of the EsxJ24–34 or CFP10_75–83 epitope [1]: neither of these epitopes was inhibited

Molecule: CO/C1=C\C(C)=C\[C@@H](C)[C@@H](O)[C@@H](C)C/C(C)=C/C=C/[C@H](OC)[C@@H]([C@@H](C)[C@@H](O)[C@H](C)[C@@]2(O)C[C@@H](O)[C@H](C)[C@@H](C(C)C)O2)OC1=O [Bafilomycin, bafilomycin]
- Effect on presentation of all of the epitopes examined ([1]; […], BFA 0.1 μg/ml, bafilomycin 0.2 μM, Fig. 1): did not significantly inhibit

Molecule: C[C@@H]1C[C@@H]([C@H](O)CC2CC(=O)NC(=O)C2)C(=O)[C@@H](C)C1 [Cycloheximide, cycloheximide]
- inhibition at 10 µg/mL ([1]; read-out: Inhibition of presentation of epitope CFP10_2–12): > 70%
- inhibition at 10 µg/mL ([1]; read-out: Inhibition of presentation of epitope EsxJ24–34): > 70%
- Effect on presentation of the HLA-E–presented epitope [1, 7]: enhanced presentation
- Effect on presentation of the epitope CFP10_2–9 [1, 7]: only slightly inhibited

Reference: paper PMC2988655 (Journal of immunology (Baltimore, Md. : 1950), 2010)
